# The source made the active and inactive calls. The calls are words filed in the database; no cut-off is given here.
# Legend:
# Staphylococcus aureus [1] = test: Antibacterial activity against methicillin-sensitive Staphylococcus aureus ATCC 25923 measured after overnight incubation by broth double-dilution method; format: functional
# Outline: (§1)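 MIC by broth double-dilution in liquid Mueller-Hinton medium. Values are reported in µg/mL.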
# Staphylococcus aureus [2] = test: Antibacterial activity against methicillin-sensitive Staphylococcus aureus ATCC 29213 measured after overnight incubation by broth double-dilution method; format: functional; outline: as §1
# Staphylococcus aureus [3] = test: Antibacterial activity against methicillin-resistant Staphylococcus aureus ATCC 33591 measured after overnight incubation by broth double-dilution method; format: functional; outline: as §1
# Staphylococcus aureus [4] = test: Antibacterial activity against methicillin-resistant Staphylococcus aureus 1 measured after overnight incubation by broth double-dilution method; format: functional; outline: as §1
# Staphylococcus aureus [5] = test: Antibacterial activity against methicillin-resistant Staphylococcus aureus 2 measured after overnight incubation by broth double-dilution method; format: functional; outline: as §1
# Staphylococcus aureus [6] = test: Antibacterial activity against methicillin-resistant Staphylococcus aureus BRS3 measured after overnight incubation by broth double-dilution method; format: functional; outline: as §1
# Staphylococcus aureus [7] = test: Antibacterial activity against methicillin-resistant Staphylococcus aureus C1 measured after overnight incubation by broth double-dilution method; format: functional; outline: as §1
# Staphylococcus aureus [8] = test: Antibacterial activity against methicillin-resistant Staphylococcus aureus C2 measured after overnight incubation by broth double-dilution method; format: functional; outline: as §1
# Staphylococcus aureus [9] = test: Antibacterial activity against methicillin-resistant Staphylococcus aureus C7 measured after overnight incubation by broth double-dilution method; format: functional; outline: as §1
# Staphylococcus aureus [10] = test: Antibacterial activity against methicillin-resistant Staphylococcus aureus C14 measured after overnight incubation by broth double-dilution method; format: functional; outline: as §1
# Staphylococcus aureus [11] = test: Antibacterial activity against methicillin-resistant Staphylococcus aureus C16 measured after overnight incubation by broth double-dilution method; format: functional; outline: as §1
# Staphylococcus aureus [12] = test: Antibacterial activity against methicillin-resistant Staphylococcus aureus C19 measured after overnight incubation by broth double-dilution method; format: functional; outline: as §1
# Staphylococcus aureus [13] = test: Antibacterial activity against methicillin-resistant Staphylococcus aureus G1 measured after overnight incubation by broth double-dilution method; format: functional; outline: as §1
# Staphylococcus aureus [14] = test: Antibacterial activity against methicillin-resistant Staphylococcus aureus G6 measured after overnight incubation by broth double-dilution method; format: functional; outline: as §1
# Staphylococcus aureus [15] = test: Antibacterial activity against methicillin-resistant Staphylococcus aureus G12 measured after overnight incubation by broth double-dilution method; format: functional; outline: as §1
# Staphylococcus aureus [16] = test: Antibacterial activity against methicillin-resistant Staphylococcus aureus G14 measured after overnight incubation by broth double-dilution method; format: functional; outline: as §1
# Staphylococcus aureus [17] = test: Antibacterial activity against methicillin-resistant Staphylococcus aureus NRS4 measured after overnight incubation by broth double-dilution method; format: functional; outline: as §1
# Staphylococcus aureus [18] = test: Antibacterial activity against methicillin-resistant Staphylococcus aureus NRS51 measured after overnight incubation by broth double-dilution method; format: functional; outline: as §1
# Staphylococcus aureus [19] = test: Antibacterial activity against methicillin-resistant Staphylococcus aureus NRS77 measured after overnight incubation by broth double-dilution method; format: functional; outline: as §1
# Staphylococcus aureus [20] = test: Antibacterial activity against methicillin-resistant Staphylococcus aureus S14 measured after overnight incubation by broth double-dilution method; format: functional; outline: as §1
# Staphylococcus aureus [21] = test: Antibacterial activity against methicillin-resistant Staphylococcus aureus S17 measured after overnight incubation by broth double-dilution method; format: functional; outline: as §1
# Staphylococcus aureus [22] = test: Antibacterial activity against methicillin-resistant Staphylococcus aureus S22 measured after overnight incubation by broth double-dilution method; format: functional; outline: as §1
# Staphylococcus aureus [23] = test: Antibacterial activity against methicillin-resistant Staphylococcus aureus S24 measured after overnight incubation by broth double-dilution method; format: functional; outline: as §1
# Staphylococcus aureus [24] = test: Antibacterial activity against methicillin-resistant Staphylococcus aureus USA100 measured after overnight incubation by broth double-dilution method; format: functional; outline: as §1
# Staphylococcus aureus [25] = test: Antibacterial activity against methicillin-resistant Staphylococcus aureus USA200 measured after overnight incubation by broth double-dilution method; format: functional; outline: as §1
# Staphylococcus aureus [26] = test: Antibacterial activity against methicillin-resistant Staphylococcus aureus USA300 measured after overnight incubation by broth double-dilution method; format: functional; outline: as §1
# Staphylococcus aureus [27] = test: Antibacterial activity against methicillin-resistant Staphylococcus aureus USA600 measured after overnight incubation by broth double-dilution method; format: functional; outline: as §1
# [28] = tested on: Staphylococcus epidermidis; test: Antibacterial activity against Staphylococcus epidermidis ATCC 35984 measured after overnight incubation by broth double-dilution method; format: functional; conditions: RP62A
# Outline: (§2)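 MIC by broth double-dilution in Mueller-Hinton medium. Re-testing at the time-kill inoculum used 1×10^6 CFU/mL.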
# Enterococcus faecalis [29] = test: Antibacterial activity against Enterococcus faecalis ATCC 29212 measured after overnight incubation by broth double-dilution method; format: functional; outline: as §2
# Enterococcus faecalis [30] = test: Antibacterial activity against Enterococcus faecalis ATCC 49533 measured after overnight incubation by broth double-dilution method; format: functional; outline: as §2
# Enterococcus faecium = test: Antibacterial activity against Enterococcus faecium BM4105-RF measured after overnight incubation by broth double-dilution method; format: functional; outline: as §1
# Enterococcus = test: Antibacterial activity against Vancomycin-resistant Enterococcus measured after overnight incubation by broth double-dilution method; format: functional; outline: as §1
# Listeria monocytogenes = test: Antibacterial activity against Listeria monocytogenes ATCC 19115 measured after overnight incubation by broth double-dilution method; format: functional; outline: as §2
# [31] = tested on: Mycolicibacterium smegmatis; test: Antibacterial activity against Mycobacterium smegmatis MC2-155 measured after overnight incubation by broth double-dilution method; format: functional; conditions: str. MC2 155; outline: as §1
# Acinetobacter baumannii = test: Antibacterial activity against Acinetobacter baumannii ATCC 19606 measured after overnight incubation by broth double-dilution method; format: functional; outline: as §2
# Enterobacter cloacae = test: Antibacterial activity against Enterobacter cloacae ATCC 13047 measured after overnight incubation by broth double-dilution method; format: functional; conditions: subsp. cloacae ATCC 13047; outline: as §1
# Escherichia coli = test: Antibacterial activity against Escherichia coli MC1061 measured after overnight incubation by broth double-dilution method; format: functional; outline: as §1
# Klebsiella pneumoniae = test: Antibacterial activity against Klebsiella pneumoniae ATCC 27736 measured after overnight incubation by broth double-dilution method; format: functional; outline: as §1
# Pseudomonas aeruginosa = test: Antibacterial activity against Pseudomonas aeruginosa ATCC 27853 measured after overnight incubation by broth double-dilution method; format: functional; outline: as §2
# Salmonella enterica = test: Antibacterial activity against Salmonella enterica ATCC 14028 measured after overnight incubation by broth double-dilution method; format: functional; outline: as §2
# [32] = tested on: Staphylococcus epidermidis; test: Antibacterial activity against Staphylococcus epidermidis ATCC 12228 measured after overnight incubation by broth double-dilution method; format: functional; outline: as §2
# [33] = tested on: Staphylococcus epidermidis; test: Antibiofilm activity against Staphylococcus epidermidis ATCC 35984 assessed as reduction of biofilm at […] ug/ml measured after 24 hrs by crystal violet staining based method relative to control; format: functional, RP62A; design: scale not given: the % may be the effect or the level left
# [34] = Cytotoxicity against mouse RBCs assessed as hemolysis up to […] measured after 1 hr; format: toxicity, Erythrocyte; conditions: mouse red blood cells, read-out: Activity
# Mus musculus = species on record: Mus musculus; test: Cytotoxicity against mouse RBCs assessed as hemolysis at 0.24 to 31.2 ug/ml measured after 1 hr; format: toxicity; conditions: erythrocyte
# Outline: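 Murine red blood cells were exposed to compounds at various concentrations, with amikacin as a control. Percent hemolysis was scored against untreated cells (0%) and 1% Triton X (100%).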
# [35] = Cytotoxicity against HEK293 cells assessed as cell death up to 10 ug/ml measured after 24 hrs by resazurin dye-based fluorescence analysis relative to untreated control; format: toxicity; conditions: human, hek293, 24 h
# Staphylococcus aureus [36] = test: Antibacterial activity against methicillin-resistant Staphylococcus aureus S22 using 1 10^6CFU/ml measured after overnight incubation by broth double-dilution method; format: functional
# Staphylococcus aureus [37] = test: Antibacterial activity against methicillin-sensitive Staphylococcus aureus ATCC 6538 measured after overnight incubation by broth double-dilution method; format: functional; outline: as §1
# Staphylococcus aureus [38] = test: Bacteriostatic activity against methicillin-resistant Staphylococcus aureus S22 at 0.5 times MIC measured up to 3 to 6 hrs by time kill analysis; format: functional
# Staphylococcus aureus [39] = test: Bacteriostatic activity against methicillin-resistant Staphylococcus aureus S22 at MIC measured up to 3 to 6 hrs by time kill analysis; format: functional
# Staphylococcus aureus [40] = test: Bactericidal activity against methicillin-resistant Staphylococcus aureus S22 at 4 times MIC measured after 24 hrs by time kill analysis; format: functional
# Staphylococcus aureus [41] = test: Antibiofilm activity against methicillin-sensitive Staphylococcus aureus ATCC 6538 assessed as reduction of biofilm at […] ug/ml measured after 24 hrs by crystal violet staining based method relative to untreated control; format: functional; design: scale not given: the % may be the effect or the level left
# Staphylococcus aureus [42] = test: Antibiofilm activity against methicillin-sensitive Staphylococcus aureus ATCC 6538 assessed as reduction in biofilm mass at 2 ug/ml measured after 24 hrs by crystal violet staining based method relative to control; format: functional; design: scale not given: the % may be the effect or the level left
smiles,measurement,setting,value
CC(C)c1cccc(-n2sc3ccccc3c2=O)c1,MIC,Staphylococcus aureus [1],0.5 µg/mL
same,MIC,Staphylococcus aureus [2],≤ 0.25 µg/mL
same,MIC,Staphylococcus aureus [3],≤ 0.25 µg/mL
same,MIC,Staphylococcus aureus [4],≤ 0.25 µg/mL
same,MIC,Staphylococcus aureus [5],≤ 0.25 µg/mL
same,MIC,Staphylococcus aureus [6],1 µg/mL
same,MIC,Staphylococcus aureus [7],≤ 0.25 µg/mL
same,MIC,Staphylococcus aureus [8],≤ 0.25 µg/mL
same,MIC,Staphylococcus aureus [9],≤ 0.25 µg/mL
same,MIC,Staphylococcus aureus [10],0.5 µg/mL
same,MIC,Staphylococcus aureus [11],≤ 0.25 µg/mL
same,MIC,Staphylococcus aureus [12],≤ 0.25 µg/mL
same,MIC,Staphylococcus aureus [13],≤ 0.25 µg/mL
same,MIC,Staphylococcus aureus [14],0.5 µg/mL
same,MIC,Staphylococcus aureus [15],0.5 µg/mL
same,MIC,Staphylococcus aureus [16],0.5 µg/mL
same,MIC,Staphylococcus aureus [17],1 µg/mL
same,MIC,Staphylococcus aureus [18],≤ 0.25 µg/mL
same,MIC,Staphylococcus aureus [19],0.5 µg/mL
same,MIC,Staphylococcus aureus [20],≤ 0.25 µg/mL
same,MIC,Staphylococcus aureus [21],≤ 0.25 µg/mL
same,MIC,Staphylococcus aureus [22],1 µg/mL
same,MIC,Staphylococcus aureus [23],≤ 0.25 µg/mL
same,MIC,Staphylococcus aureus [24],0.5 µg/mL
same,MIC,Staphylococcus aureus [25],0.5 µg/mL
same,MIC,Staphylococcus aureus [26],≤ 0.25 µg/mL
same,MIC,Staphylococcus aureus [27],≤ 0.25 µg/mL
same,MIC,[28],0.25 µg/mL
same,MIC,Enterococcus faecalis [29],> 125 µg/mL
same,MIC,Enterococcus faecalis [30],> 125 µg/mL
same,MIC,Enterococcus faecium,3.9 µg/mL
same,MIC,Enterococcus,≤ 0.25 µg/mL
same,MIC,Listeria monocytogenes,1 µg/mL
same,MIC,[31],1 µg/mL
same,MIC,Acinetobacter baumannii,31.3 µg/mL
same,MIC,Enterobacter cloacae,> 125 µg/mL
same,MIC,Escherichia coli,15.6 µg/mL
same,MIC,Klebsiella pneumoniae,> 125 µg/mL
same,MIC,Pseudomonas aeruginosa,> 125 µg/mL
same,MIC,Salmonella enterica,> 125 µg/mL
same,MIC,[32],> 125 µg/mL
same,Activity,[33],50 - 60%
same,hemolysis at 1 h,[34],≤ 20%
same,Activity,Mus musculus,Non-Toxic
same,Activity,[35],> 20%
same,Activity,Staphylococcus aureus [36],Active
O=c1c2ccccc2[se]n1-c1ccccc1 [EBSELEN],MIC,Staphylococcus aureus [37],2 µg/mL
same,MIC,Staphylococcus aureus [1],3.9 µg/mL
same,MIC,Staphylococcus aureus [2],2 µg/mL
same,MIC,Staphylococcus aureus [3],0.5 µg/mL
same,MIC,Staphylococcus aureus [4],≤ 0.25 µg/mL
same,MIC,Staphylococcus aureus [5],2 µg/mL
same,MIC,Staphylococcus aureus [6],7.8 µg/mL
same,MIC,Staphylococcus aureus [7],2 µg/mL
same,MIC,Staphylococcus aureus [8],1 µg/mL
same,MIC,Staphylococcus aureus [9],0.5 µg/mL
same,MIC,Staphylococcus aureus [10],2 µg/mL
same,MIC,Staphylococcus aureus [11],3.9 µg/mL
same,MIC,Staphylococcus aureus [12],1 µg/mL
same,MIC,Staphylococcus aureus [13],2 µg/mL
same,MIC,Staphylococcus aureus [14],1 µg/mL
same,MIC,Staphylococcus aureus [15],1 µg/mL
same,MIC,Staphylococcus aureus [16],1 µg/mL
same,MIC,Staphylococcus aureus [17],7.8 µg/mL
same,MIC,Staphylococcus aureus [18],1 µg/mL
same,MIC,Staphylococcus aureus [19],3.9 µg/mL
same,MIC,Staphylococcus aureus [20],≤ 0.25 µg/mL
same,MIC,Staphylococcus aureus [21],1 µg/mL
same,MIC,Staphylococcus aureus [22],1 µg/mL
same,MIC,Staphylococcus aureus [23],0.5 µg/mL
same,MIC,Staphylococcus aureus [24],2 µg/mL
same,MIC,Staphylococcus aureus [25],2 µg/mL
same,MIC,Staphylococcus aureus [26],3.9 µg/mL
same,MIC,Staphylococcus aureus [27],3.9 µg/mL
same,MIC,[28],0.25 µg/mL
same,MIC,Enterococcus faecalis [29],0.5 µg/mL
same,MIC,Enterococcus faecalis [30],≤ 0.25 µg/mL
same,MIC,Enterococcus faecium,0.5 µg/mL
same,MIC,Enterococcus,1 µg/mL
same,MIC,Listeria monocytogenes,1 µg/mL
same,MIC,[31],7.8 µg/mL
same,MIC,Acinetobacter baumannii,15.6 µg/mL
same,MIC,Enterobacter cloacae,> 125 µg/mL
same,MIC,Escherichia coli,7.8 µg/mL
same,MIC,Klebsiella pneumoniae,> 125 µg/mL
same,MIC,Pseudomonas aeruginosa,> 125 µg/mL
same,MIC,Salmonella enterica,> 125 µg/mL
same,MIC,[32],> 125 µg/mL
same,Activity,Staphylococcus aureus [38],Active
same,Activity,Staphylococcus aureus [39],Active
same,Activity,Staphylococcus aureus [40],Active
same,Activity,Staphylococcus aureus [41],20%
same,Activity,Staphylococcus aureus [42],60%
same,Activity,[33],20%
same,hemolysis at 1 h,[34],≤ 20%
same,Activity,[35],Non-Toxic
same,Activity,Staphylococcus aureus [36],Active
